As usually defined, the Ki is a dissociation constant, usually derived from enzyme kinetics or from competition with a known ligand. Low readings indicate a stronger hold on the target, high ones a looser hold on the target.

The structures appear in SMILES notation.

Assay [1] addresses 5-hydroxytryptamine receptor 2A (Rattus norvegicus, UniProt P14842). Kind of assay: Binding affinity against 5-hydroxytryptamine 2A receptor. Summed up: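 Brain tissue homogenized in Tris-HCl 50 mM, MgCl2 10 mM, pH 7.4, then washed, incubated 15 min at 37 °C, and resuspended with 0.1% ascorbate and 10⁻⁵ M pargyline. Triplicate tubes held 5 mg wet tissue and 0.4 nM [³H]-ketanserin, with 1.0 μM cinanserin defining nonspecific binding. Incubated 15 min at 37 °C, then filtered. Ki = IC50/(1 + D*/KD*).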

The target in assay [2] is T1, 5-hydroxytryptamine receptor 2C (Rattus norvegicus, UniProt P08909).
T1 sequence (P08909 whole entry): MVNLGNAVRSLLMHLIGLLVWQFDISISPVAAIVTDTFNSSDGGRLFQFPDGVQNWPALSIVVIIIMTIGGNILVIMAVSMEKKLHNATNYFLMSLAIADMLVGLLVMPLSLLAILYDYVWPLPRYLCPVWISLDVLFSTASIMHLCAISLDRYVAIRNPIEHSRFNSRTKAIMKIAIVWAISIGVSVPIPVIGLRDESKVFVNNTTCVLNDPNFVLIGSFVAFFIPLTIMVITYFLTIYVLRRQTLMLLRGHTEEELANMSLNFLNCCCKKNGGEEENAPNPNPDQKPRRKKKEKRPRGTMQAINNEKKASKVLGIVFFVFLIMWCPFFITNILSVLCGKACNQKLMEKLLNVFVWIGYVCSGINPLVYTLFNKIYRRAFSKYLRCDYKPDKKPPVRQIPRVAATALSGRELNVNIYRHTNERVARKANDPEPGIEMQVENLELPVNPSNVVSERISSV
The assay can be described thus: Binding affinity against 5-hydroxytryptamine 2C receptor. A digest of the protocol:
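Washed brain membranes in Tris-HCl/MgCl2 pH 7.4 with ascorbate and pargyline. Triplicate tubes held 10 mg wet tissue, 1 nM [³H]-mesulergine, and 100 nM spiperone in every tube to block 5-HT2A sites. Nonspecific binding was defined with 1.0 μM mianserin. Incubated 15 min at 37 °C, then filtered and counted. Ki came from IC50 corrected for radioligand concentration and KD.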

The target of assay [3] is Serotonin receptor 2a and 2c (5HT2A and 5HT2C) (Rattus norvegicus) (UniProt P08909+P14842). Kind of assay: Selectivity as the ratio of Ki value towards 5-hydroxytryptamine 2C receptor to that of 5-hydroxytryptamine 2A receptor. The format is protein assay.
Serotonin receptor 2a and 2c (5HT2A and 5HT2C) (Rattus norvegicus), sequence (P14842 whole entry, looked up, one chain of several): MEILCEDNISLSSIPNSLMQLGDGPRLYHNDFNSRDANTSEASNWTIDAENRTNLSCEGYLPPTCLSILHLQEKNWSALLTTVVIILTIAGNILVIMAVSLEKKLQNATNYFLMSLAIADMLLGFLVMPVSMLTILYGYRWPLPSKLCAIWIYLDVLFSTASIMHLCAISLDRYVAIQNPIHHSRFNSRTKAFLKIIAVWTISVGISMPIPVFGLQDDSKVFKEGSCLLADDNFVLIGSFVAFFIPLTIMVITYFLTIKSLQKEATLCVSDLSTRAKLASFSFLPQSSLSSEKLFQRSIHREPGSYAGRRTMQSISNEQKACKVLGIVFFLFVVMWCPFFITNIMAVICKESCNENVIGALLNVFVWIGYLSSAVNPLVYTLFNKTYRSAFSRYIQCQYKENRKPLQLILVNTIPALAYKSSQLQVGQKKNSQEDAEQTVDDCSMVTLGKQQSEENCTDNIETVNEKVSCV

5-hydroxytryptamine receptor 2A, sequence (P14842 whole entry): as the sequence (P14842 whole entry, looked up, one chain of several) above

For the compound `C(/Cc1ccccc1)=C(\c1ccccc1)C1CCN(CCCCc2ccccc2)CC1`, the Ki in assay [1] is 100 nM; in assay [2], 1390 nM. Moreover, the Selectivity in assay [3] came out at 14.
The corresponding values for `O=C(c1ccccc1)C1CCN(CCCCc2ccccc2)CC1` are 10 nM, 2400 nM and 240.
On to `OC(c1ccc(F)cc1)C1CCN(CCCCc2ccccc2)CC1` (stereo unspecified), for which the Ki in assay [1] is 126 nM; in assay [2] it was 6600 nM. The Selectivity in assay [3] was found to be 52.
The corresponding values for `c1ccc(CCCCN2CCC(=C(c3ccccc3)c3ccccc3)CC2)cc1` are 20 nM, 220 nM and 11.
In turn, `O=C(c1ccc(F)cc1)C1CCN(CCc2ccccc2)CC1` yielded a Ki in assay [1] of 8.5 nM. The Selectivity in assay [3] came to 17.
Regarding `Fc1ccc(CC2CCN(CCCCc3ccccc3)CC2)cc1`, the Ki in assay [1] was 40 nM; in assay [2] it was 2740 nM. In addition, the Selectivity in assay [3] came out at 70.
Consider `OC(c1ccc(F)cc1)C1CCN(CCc2ccccc2)CC1` (stereo unspecified), for which the Ki in assay [1] is 3 nM; in assay [2], 1520 nM. The Selectivity in assay [3] is 460.
The corresponding values for `O=c1[nH]c2ccccc2c(=O)n1CCN1CCC(C(c2ccccc2)c2ccccc2)CC1` are 18 nM, 52 nM and 3.
Turning to `c1ccc(CCN2CCC(Cc3ccccc3)CC2)cc1`, the figures for the Ki in assay [1] and in assay [2] were 22 nM and 1760 nM, respectively. In addition, the Selectivity in assay [3] worked out at 80.
In the case of `c1ccc(CCCCN2CCN(Cc3ccccc3)CC2)cc1`, the Ki was 240 nM in assay [1] and more than 10000 nM in assay [2]. In assay [3], the Selectivity was more than 40.
Regarding `Fc1ccc(CC2CCN(CCc3ccccc3)CC2)cc1`, the Ki worked out at 18 nM in assay [1] and 2000 nM in assay [2]. In addition, in assay [3], the Selectivity came to 110.
The corresponding values for `O=C(c1ccccc1)N1CCN(CCCCc2ccccc2)CC1` are 180 nM, 8520 nM and 47.
The like results for `OC(c1ccccc1)C1CCN(CCc2ccccc2)CC1` (stereo unspecified) [GLEMANSERIN] were, in that order, 2.5 nM, 830 nM and 330.
The like results for `OC(c1ccccc1)C1CCN(CCCCc2ccccc2)CC1` (stereo unspecified) were, in that order, 265 nM, more than 10000 nM and more than 35.
Take `c1ccc(CCCCN2CCC(Cc3ccccc3)CC2)cc1`: the inhibitory constant (Ki) in assay [1] is 120 nM; in assay [2] it was 4120 nM. Further, the Selectivity in assay [3] came out at 34.
The corresponding values for `CN1CCC(C(=O)c2ccccc2)CC1` are 600 nM, more than 10000 nM and more than 16.
The like results for `O=c1[nH]c2ccccc2c(=O)n1CCN1CCN(C(c2ccccc2)c2ccccc2)CC1` were, in that order, 65 nM, 635 nM and 10.
For the compound `O=C(c1ccc(F)cc1)C1CCN(CCCCc2ccccc2)CC1`, affinity in assay [1] was put at a Ki of 5.3 nM. For the same compound, the Selectivity in assay [3] was found to be 120.
As to `C(=C(\c1ccccc1)C1CCN(CCc2ccccc2)CC1)/c1ccccc1`, the affinity in assay [1], expressed as Ki, was 19 nM.
`O=C(c1ccccc1)C1CCN(CCc2ccccc2)CC1`: the Ki in assay [1] is 9.6 nM; in assay [2], 800 nM. Moreover, the Selectivity in assay [3] is 83.
On to `CN1CCN(C(=O)c2ccccc2)CC1`, for which the Ki in assay [1] and in assay [2] was more than 10000 nM each time.
As to `c1ccc(CCN2CCC(=C(c3ccccc3)c3ccccc3)CC2)cc1`, the Ki in assay [1] came out at 6.9 nM; in assay [2], 29 nM. Moreover, in assay [3], the Selectivity worked out at 4.

(Values after ChEMBL document CHEMBL1128287, “Ketanserin analogues: the effect of structural modification on 5-HT2 serotonin receptor binding” (J Med Chem, 1995).)
